Results taken from ChEMBL document CHEMBL1132805, “Parallel synthesis of isatin-based serine protease inhibitors” (Bioorg Med Chem Lett, 2000).
The source made the active and inactive calls. The rule behind the calls is not given here.

What was measured:
[1] = molecular target: T1, Neutrophil elastase (Homo sapiens) (UniProt P08246); test: Inhibition of human leucocyte elastase at 20 ug/mL
T1 sequence (whole entry): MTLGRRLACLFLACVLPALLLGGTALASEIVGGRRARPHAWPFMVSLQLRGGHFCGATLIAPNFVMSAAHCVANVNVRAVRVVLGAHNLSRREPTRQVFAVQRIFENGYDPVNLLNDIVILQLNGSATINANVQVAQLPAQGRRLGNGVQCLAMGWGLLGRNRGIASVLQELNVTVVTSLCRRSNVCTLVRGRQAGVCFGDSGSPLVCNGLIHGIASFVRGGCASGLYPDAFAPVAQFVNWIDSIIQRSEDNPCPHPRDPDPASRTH
How it was run: (§1)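 Human leukocyte elastase at 40 nM in reaction, with substrate Suc-Ala-Pro-Ala-AMC. A commercial elastase inhibitor serves as control. 50 mM Tris-HCl pH 7.2 with 15% glycerol, 60 min at 37 °C. Fluorescence read at 370/460 nm. Compounds are added from 10 mg/mL DMSO stock. Quenching is assessed on free AMC in the assay buffer.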

[2] = molecular target: Plasminogen (Homo sapiens) (UniProt P00747); test: Inhibition of human plasmin at 20 ug/mL
Chain of Plasminogen (Homo sapiens) (P00747 97-580 limits assumed): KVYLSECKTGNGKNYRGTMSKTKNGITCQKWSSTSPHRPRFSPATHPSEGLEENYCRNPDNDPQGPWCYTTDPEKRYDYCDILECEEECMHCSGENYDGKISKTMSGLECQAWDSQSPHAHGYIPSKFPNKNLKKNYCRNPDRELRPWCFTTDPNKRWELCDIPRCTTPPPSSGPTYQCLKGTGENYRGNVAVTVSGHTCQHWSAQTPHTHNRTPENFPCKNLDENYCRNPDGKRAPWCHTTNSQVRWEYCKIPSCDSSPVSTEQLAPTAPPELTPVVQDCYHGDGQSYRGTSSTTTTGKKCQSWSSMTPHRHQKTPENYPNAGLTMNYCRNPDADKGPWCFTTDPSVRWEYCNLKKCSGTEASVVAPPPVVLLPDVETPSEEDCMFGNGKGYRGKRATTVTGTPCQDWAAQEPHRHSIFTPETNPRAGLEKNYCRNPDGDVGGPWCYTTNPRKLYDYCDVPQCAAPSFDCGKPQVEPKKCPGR
Chain of Plasminogen (Homo sapiens) (P00747 581-810 limits assumed): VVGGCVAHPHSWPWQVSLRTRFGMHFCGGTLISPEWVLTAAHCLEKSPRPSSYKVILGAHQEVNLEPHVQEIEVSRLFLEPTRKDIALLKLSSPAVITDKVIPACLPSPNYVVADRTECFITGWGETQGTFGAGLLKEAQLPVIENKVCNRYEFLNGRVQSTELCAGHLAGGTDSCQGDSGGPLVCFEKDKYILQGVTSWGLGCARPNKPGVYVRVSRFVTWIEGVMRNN
How it was run: (§2)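 Plasmin from human plasma, 165 pM in reaction, with fluorogenic H-Ala-Phe-Lys-AMC. α2-Antiplasmin serves as the control inhibitor. Run in 50 mM Tris-HCl pH 7.2, 15% glycerol, 60 min at 37 °C. Read-out is AMC fluorescence at ex/em 370/460 nm. Compounds come from 10 mg/mL DMSO stock. Quenching is checked with free AMC in the same buffer.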

[3] = molecular target: T2, Chymotrypsin-C (Homo sapiens) (UniProt Q99895); test: Inhibition of human Serine protease chymotrypsin at 20 ug/mL
T2 sequence (whole entry): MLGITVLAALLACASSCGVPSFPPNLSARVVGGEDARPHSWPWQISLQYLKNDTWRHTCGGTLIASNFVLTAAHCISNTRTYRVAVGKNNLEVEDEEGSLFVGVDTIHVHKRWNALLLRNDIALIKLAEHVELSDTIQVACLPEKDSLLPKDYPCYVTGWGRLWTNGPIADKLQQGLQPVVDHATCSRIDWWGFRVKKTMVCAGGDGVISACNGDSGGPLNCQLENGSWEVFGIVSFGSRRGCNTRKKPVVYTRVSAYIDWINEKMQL
How it was run: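 Fluorogenic substrate Suc-Ala-Ala-Pro-Phe-AMC. Chymostatin serves as the control inhibitor. Reaction in 50 mM Tris-HCl pH 7.2 with 15% glycerol, incubated 60 min at 37 °C. AMC fluorescence is read at ex/em 370/460 nm. Compounds are from DMSO stock, 10 mg/mL. Compound quenching is checked against free AMC in the same buffer.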

[4] = molecular target: T1, Neutrophil elastase (Homo sapiens); test: Evaluated for percent inhibition of human leucocyte elastase at 20 ug/mL; NA means not active; how it was run: as §1
[5] = molecular target: Plasminogen (Homo sapiens) (UniProt P00747); test: Evaluated for percent inhibition of human plasmin at 20 ug/mL; NA means not active; how it was run: as §2

| SMILES | inhibition [1] [%] | inhibition [2] [%] | inhibition [3] [%] | inhibition [4] | inhibition [5] |
| --- | --- | --- | --- | --- | --- |
| O=C1C(=O)N(CC(=O)N2CCN(C(=O)Nc3cccc4ccccc34)CC2)c2ccc(Cl)cc21 | 74 | 80 | 82 |  |  |
| CC(C)(C)C(=O)CN1C(=O)C(=O)c2ccccc21 | 51 | 55 | 85 |  |  |
| O=C1C(=O)N(CC(=O)N2CCN(C(=O)Nc3cccc4ccccc34)CC2)c2ccc(OC(F)(F)F)cc21 | 79 | 77 | 79 |  |  |
| Cc1ccc(C(=O)CN2C(=O)C(=O)c3ccccc32)cc1 | 45 | 84 | 94 |  |  |
| N#Cc1cccc(NC(=O)N2CCN(C(=O)CN3C(=O)C(=O)c4cc(OC(F)(F)F)ccc43)CC2)c1 | 26 | 57 | 77 |  |  |
| O=C(CN1C(=O)C(=O)c2ccccc21)c1ccc(Cl)cc1 | 56 | 87 | 89 |  |  |

Continued, values first:

| inhibition [1] [%] | inhibition [2] [%] | inhibition [3] [%] | inhibition [4] | inhibition [5] | SMILES |
| --- | --- | --- | --- | --- | --- |
| 94 | 82 | 87 |  |  | CCCCOC(=O)Nc1cccc(NC(=O)NC(=O)N2CCN(C(=O)CN3C(=O)C(=O)c4cc([N+](=O)[O-])ccc43)CC2)c1 |
| 64 | 86 | 97 |  |  | O=C(CN1C(=O)C(=O)c2cc(OC(F)(F)F)ccc21)c1ccc2ccccc2c1 |
| 90 | 89 | 83 |  |  | O=C(CN1C(=O)C(=O)c2ccccc21)c1ccc(F)cc1 |
|  |  | 95 | inactive | inactive | CC(C)C[C@H](NC(=O)[C@@H](NC(=O)N[C@@H](Cc1ccccc1)C(=O)O)C1CCNC(=N)N1)C(=O)N[C@H](C=O)Cc1ccccc1 (stereo partly drawn) |
| 3 | 29 | 5 |  |  | NC(=O)CN1C(=O)C(=O)c2ccccc21 |
